Results on eight molecules are retold here after ChEMBL document CHEMBL1121999 (J Med Chem, 1982).

Experiment [1] concerns the target 4-aminobutyrate aminotransferase, mitochondrial (Rattus norvegicus) (UniProt P50554). The experiment is described as follows: In vitro inhibition of succinate formation in the synaptosomal Gamma-amino-N-butyrate transaminase assay at 100 uM. It counts as functional. Put shortly: (§1)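 Rat whole brain minus cerebellum was homogenized at 4 °C in 0.32 M sucrose and spun at 1000g for 10 min, then at 27000g for 20 min to give the P₂ synaptosome pellet. Uptake and transaminase were measured together: 100 μM compound with 25 μM [³H]GABA in Krebs-Ringer phosphate buffer, 10 min at room temperature. Reactions were stopped with 1 mM GABA plus 1 mM succinic acid and centrifuged. Supernatant went onto Dowex 50 and tissue radioactivity was counted. Results are given as % of drug-free control.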

The species named for a further experiment is Rattus norvegicus. Put plainly: […] effect on [3H]-GABA release from rat cortical synaptosomes at 100 uM (No effect). Type of experiment: functional. Particulars: Brain.
Experiment [2] deals with GABA transporter (Rattus norvegicus) (UniProt P31647+P23978+P31646+P48056). Put plainly: In vitro maximal effect for synaptosomal GABA uptake at 100 uM. It counts as functional. Put shortly: as §1
Chain of GABA transporter (Rattus norvegicus) (P31646 whole entry, looked up): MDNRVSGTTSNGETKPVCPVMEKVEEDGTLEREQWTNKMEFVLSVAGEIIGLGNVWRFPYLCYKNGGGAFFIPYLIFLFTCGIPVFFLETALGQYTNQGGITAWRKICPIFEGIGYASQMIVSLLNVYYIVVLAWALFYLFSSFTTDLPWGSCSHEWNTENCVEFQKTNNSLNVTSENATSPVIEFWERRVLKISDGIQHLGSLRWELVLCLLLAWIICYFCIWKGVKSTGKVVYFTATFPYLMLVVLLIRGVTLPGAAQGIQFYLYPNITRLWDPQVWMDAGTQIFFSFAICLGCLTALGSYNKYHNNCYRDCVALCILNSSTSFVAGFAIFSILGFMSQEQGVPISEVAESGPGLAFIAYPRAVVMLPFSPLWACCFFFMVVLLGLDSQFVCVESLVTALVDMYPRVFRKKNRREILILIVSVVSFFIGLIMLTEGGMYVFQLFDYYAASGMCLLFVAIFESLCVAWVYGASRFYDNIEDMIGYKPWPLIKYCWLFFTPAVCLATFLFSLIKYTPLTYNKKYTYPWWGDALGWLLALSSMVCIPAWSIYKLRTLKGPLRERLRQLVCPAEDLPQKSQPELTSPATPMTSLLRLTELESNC
Chain of GABA transporter (Rattus norvegicus) (P31647 whole entry, looked up): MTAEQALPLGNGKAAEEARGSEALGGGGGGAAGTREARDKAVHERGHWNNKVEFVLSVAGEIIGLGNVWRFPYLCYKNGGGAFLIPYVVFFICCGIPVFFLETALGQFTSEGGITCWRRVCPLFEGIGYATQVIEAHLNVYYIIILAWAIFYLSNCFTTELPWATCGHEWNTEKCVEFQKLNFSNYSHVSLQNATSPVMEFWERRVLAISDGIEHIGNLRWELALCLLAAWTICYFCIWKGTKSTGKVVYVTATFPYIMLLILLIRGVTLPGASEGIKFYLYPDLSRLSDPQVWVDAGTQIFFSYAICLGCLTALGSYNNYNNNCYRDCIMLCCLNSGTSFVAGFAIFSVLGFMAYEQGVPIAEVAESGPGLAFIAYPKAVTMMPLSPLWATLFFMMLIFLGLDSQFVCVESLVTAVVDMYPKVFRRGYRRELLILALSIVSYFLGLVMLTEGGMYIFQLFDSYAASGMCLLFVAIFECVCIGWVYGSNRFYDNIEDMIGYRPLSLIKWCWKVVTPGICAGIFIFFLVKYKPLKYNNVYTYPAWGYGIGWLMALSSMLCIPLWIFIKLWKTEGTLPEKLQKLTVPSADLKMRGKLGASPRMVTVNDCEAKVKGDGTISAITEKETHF
Chain of GABA transporter (Rattus norvegicus) (P48056 whole entry, looked up): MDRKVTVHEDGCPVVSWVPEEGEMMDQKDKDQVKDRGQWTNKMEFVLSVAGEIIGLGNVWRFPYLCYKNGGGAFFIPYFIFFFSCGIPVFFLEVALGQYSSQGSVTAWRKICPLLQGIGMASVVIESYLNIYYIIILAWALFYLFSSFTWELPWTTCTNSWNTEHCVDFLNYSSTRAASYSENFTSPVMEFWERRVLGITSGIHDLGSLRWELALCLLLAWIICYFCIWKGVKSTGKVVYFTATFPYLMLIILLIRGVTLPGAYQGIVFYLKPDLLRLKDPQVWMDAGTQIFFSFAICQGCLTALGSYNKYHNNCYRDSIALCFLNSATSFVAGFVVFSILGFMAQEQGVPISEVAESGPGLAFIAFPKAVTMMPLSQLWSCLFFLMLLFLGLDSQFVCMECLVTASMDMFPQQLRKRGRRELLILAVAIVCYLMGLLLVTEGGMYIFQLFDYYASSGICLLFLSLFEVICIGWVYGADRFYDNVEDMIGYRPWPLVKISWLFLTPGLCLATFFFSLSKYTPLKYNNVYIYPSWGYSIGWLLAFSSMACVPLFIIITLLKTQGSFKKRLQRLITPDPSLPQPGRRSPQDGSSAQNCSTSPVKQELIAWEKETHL
The target in experiment [3] is GABA-A receptor; anion channel. Put plainly: Inhibition of 2 nM [3H]muscimol binding to Gamma-aminobutyric acid (GABA-A) receptor in rat brain crude synaptic membranes. It counts as cell membranes, Membrane.

The source made the active and inactive calls. The rule behind the calls is not given here. Some results are limits rather than exact numbers.

Chain of 4-aminobutyrate aminotransferase, mitochondrial (Rattus norvegicus) (P50554 28-500 limits assumed): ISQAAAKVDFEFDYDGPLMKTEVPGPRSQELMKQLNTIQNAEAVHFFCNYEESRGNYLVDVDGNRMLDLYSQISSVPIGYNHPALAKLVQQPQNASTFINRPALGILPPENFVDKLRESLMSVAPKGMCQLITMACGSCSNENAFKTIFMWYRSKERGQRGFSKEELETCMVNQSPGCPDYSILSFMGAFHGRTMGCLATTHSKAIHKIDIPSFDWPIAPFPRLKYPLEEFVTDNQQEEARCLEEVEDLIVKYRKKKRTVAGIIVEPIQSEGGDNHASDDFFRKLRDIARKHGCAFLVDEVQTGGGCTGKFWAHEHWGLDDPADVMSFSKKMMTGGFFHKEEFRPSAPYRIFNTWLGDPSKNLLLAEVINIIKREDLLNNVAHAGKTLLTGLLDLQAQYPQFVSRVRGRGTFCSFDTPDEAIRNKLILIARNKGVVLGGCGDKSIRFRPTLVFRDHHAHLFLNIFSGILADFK

Regarding `O=C(O)C1CCCNC1` (stereo unspecified), the inhibition in experiment [1] was determined as 70%.
Consider `NC(=O)C(=O)O`, for which the inhibition in experiment [1] was 60%.
Consider `CN1C(=O)Nc2cc(CN)ccc2S1(=O)=O`, for which the outcome in the experiment listed under Rattus norvegicus was inactive. This molecule also showed an Effect in experiment [2] of 30%. Moreover, the inhibition in experiment [1] worked out at 30%. The molecule also came in with an IC50 in experiment [3] of over 20 µM.
In the case of `CN(C)Cc1ccc2c(c1)NC(=O)N(C)S2(=O)=O`, the result in the experiment listed under Rattus norvegicus was inactive. Further, in experiment [2], the Effect stood at 30%. In experiment [1], this molecule yielded an inhibition of 30%. In experiment [3], the IC50 is over 20 µM.
Consider `CN1C(=O)Nc2cccc(CN)c2S1(=O)=O`, for which, in the experiment filed under Rattus norvegicus, the outcome was inactive. For the same molecule, the Effect in experiment [2] was 30%. In experiment [1], the inhibition was found to be 30%. Also, the IC50 in experiment [3] is over 20 µM.
For the molecule `CC1=NS(=O)(=O)c2ccc(CN(C)C)cc2N1`, the outcome in the experiment listed under Rattus norvegicus was inactive. In experiment [2], this molecule registered an Effect of 30%. The same molecule registered an inhibition in experiment [1] of 30%. In experiment [3], this molecule returned a half-maximal inhibitory concentration (IC50) of over 20 µM.
In the case of `CC1=NS(=O)(=O)c2ccc(CN)cc2N1`, in the experiment listed under Rattus norvegicus, the result was inactive. Moreover, the Effect in experiment [2] was 30%. In addition, the inhibition in experiment [1] is 30%. This molecule also returned an IC50 in experiment [3] of over 20 µM.
As to `CC1=NS(=O)(=O)c2c(CN)cccc2N1`, the result in the experiment filed under Rattus norvegicus was inactive. The molecule also displayed an Effect in experiment [2] of 30%. In experiment [1], this molecule registered an inhibition of 30%. For the same molecule, in experiment [3], the IC50 is over 20 µM.
